Three compounds from ChEMBL document CHEMBL4261620, “Design, synthesis, and biological evaluation of 4-chloro-2H-thiochromenes featuring nitrogen-containing side chains as potent antifungal agents” (Bioorg Med Chem Lett, 2018) can be followed below.

For test [1], the system named is Candida albicans. The experiment in a line: Antifungal activity against Candida albicans cpcc 400616 after 2 to 7 days by broth microdilution method. Type of test: functional. Put shortly: (§1)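 Broth microdilution in 96-well plates per NCCLS. Compounds and fluconazole reference dissolved in DMSO, serially diluted in growth medium, then inoculum suspension added, final concentrations 128 to 0.25 µg/mL (twofold series). Incubated at 32°C. MIC read visually after 2-7 d.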

Test [2] has as its system Candida albicans. Briefly: Antifungal activity against fluconazole-sensitive Candida albicans ATCC SC5314 after 2 to 7 days by broth microdilution method. The test is classed as functional. An outline of the steps: as §1
The subject of test [3] is Candida albicans. Briefly: Antifungal activity against fluconazole-resistant Candida albicans 103 after 2 to 7 days by broth microdilution method. Type of test: functional. An outline of the steps:
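Broth microdilution per NCCLS. Compounds dissolved in DMSO, serially diluted in growth medium, then inoculum suspension added to give final concentrations of 128 to 0.25 µg/mL (twofold steps). Plates incubated at 32°C. MIC read by visual observation after 2-7 d. Fluconazole served as reference drug.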

Another test has as its system Cryptococcus neoformans. Briefly: Antifungal activity against Cryptococcus neoformans cgmcc 2.3161 after 2 to 7 days by broth microdilution method. The test is classed as functional. Put shortly: as §1
A general note: Broth dilution looks for growth in wells or tubes with falling amounts of substance.

The next test relates to Candida tropicalis. The experiment in a line: Antifungal activity against Candida tropicalis cgmcc 2.3739 after 2 to 7 days by broth microdilution method. Type of test: functional. An outline of the steps: as §1
For a further test, the system named is Aspergillus fumigatus. Briefly: Antifungal activity against Aspergillus fumigatus cgmcc 3.7795 after 2 to 7 days by broth microdilution method. The test is classed as functional. An outline of the steps:
as §1

Another test concerns A549. The experiment in a line: Cytotoxicity against human A549 cells by MTT assay. Type of test: cell-based. A general note: Tetrazolium assays rely on reduction of a dye to a coloured formazan, in cell work by metabolically active cells.
The test system of another test is HepG2. The experiment in a line: Cytotoxicity against human HepG2 cells by MTT assay. Type of test: cell-based.
In the next test the test system is HT-29. The experiment in a line: Cytotoxicity against human HT-29 cells by MTT assay. The test is classed as cell-based.
Another test concerns H9c2. The experiment in a line: Cytotoxicity against rat H9c2 cells by MTT assay. The test is classed as cell-based.

Each structure is given as a SMILES string. In brackets after ≈: the same amount, converted by molar mass. Bounds are passed on as bounds.

By MIC is commonly meant the lowest concentration that inhibits growth of the organism. Lower therefore signals a more susceptible organism. The term IC50 denotes the concentration that inhibits the measured activity by half. Consider `O=CC1=C(Cl)c2cc(Br)ccc2SC1`, for which the MIC against Candida albicans [1] is 32 µg/mL (≈ 111 µM); against Candida albicans [2], 16 µg/mL (≈ 55.3 µM); in the test with Candida albicans [3], 64 µg/mL (≈ 221 µM); in the test with Cryptococcus neoformans it was 32 µg/mL (≈ 111 µM); with Candida tropicalis it was 64 µg/mL (≈ 221 µM); in the test with Aspergillus fumigatus, over 128 µg/mL. Moreover, the concentration for half-maximal inhibition (IC50) with A549 was over 100 µg/mL; in the test on HepG2, 26.6 µg/mL (≈ 91.9 µM); in the test on HT-29, 28.8 µg/mL (≈ 99.4 µM); with H9c2, over 100 µg/mL.

Take `O=CC1=C(Cl)c2cc(Cl)ccc2SC1`: the MIC was 64 µg/mL (≈ 261 µM) against Candida albicans [1]; 32 µg/mL (≈ 131 µM) against Candida albicans [2]; 64 µg/mL (≈ 261 µM) in the test with Candida albicans [3]; 32 µg/mL (≈ 131 µM) in the test on Cryptococcus neoformans; 32 µg/mL (≈ 131 µM) in the test on Candida tropicalis; over 128 µg/mL against Aspergillus fumigatus. In addition, the IC50 in the test on A549 was over 100 µg/mL; with HepG2, 21.5 µg/mL (≈ 87.8 µM); in the test with HT-29, 18.4 µg/mL (≈ 75.2 µM); in the test with H9c2, over 100 µg/mL.

Consider `OC(Cn1cncn1)(Cn1cncn1)c1ccc(F)cc1F` [FLUCONAZOLE], for which the MIC against Candida albicans [1] is 4 µg/mL (≈ 13.1 µM); in the test on Candida albicans [2], 1 µg/mL (≈ 3.27 µM); against Candida albicans [3], 32 µg/mL (≈ 104 µM); against Cryptococcus neoformans, 1 µg/mL (≈ 3.27 µM); with Candida tropicalis it was 2 µg/mL (≈ 6.53 µM); against Aspergillus fumigatus, over 128 µg/mL. The IC50 in the test with A549, in the test on HepG2, in the test on HT-29 and in the test on H9c2 was over 100 µg/mL in each case.
